Measured values taken from publication PMC6614152 (Clinical Pharmacokinetics, 2019).
Where “and” joins values, the source holds several entries; their conditions need not be identical. Equal entries are not always repeated. Entries after “also recorded” stand apart in the source; their conditions may differ. Where two headings read alike, the source gives them in different places.

Columns and labels:
moderate to severe RA = conditions: monotherapy or in combination with csDMARDs; cited from earlier work
[1] = cited from earlier work
JAK1 = conditions: in vitro cellular assays; cited from earlier work
CYP2D6 = conditions: in vitro data; cited from earlier work
[2] = type: in vivo, humans
[3] = Population pharmacokinetic analysis; type: in vivo, humans
Summary of the method: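 Nonlinear mixed-effects model (FOCEI) fitted to 29,372 plasma concentrations from 4170 healthy and RA subjects across 12 studies (IR 1–48 mg, ER 7.5–30 mg), quantified by LC-MS/MS. Two-compartment structure: IR first-order absorption with lag time, ER mixed zero/first-order absorption with lag time, linear elimination; combined additive/proportional residual error. Below-LLOQ values were set to LLOQ/2, with later post-dose ones censored. Co-medications were time-varying covariates. Checked by VPC (400 replicates) and ER pcVPC.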

[4] = cited from earlier work; remark: listed apart in the source
CYP3A = conditions: strong CYP3A inhibitor ketoconazole; cited from earlier work
[5] = RA subjects with bodyweight < 60 kg, steady state, simulated
[6] = RA subjects with bodyweight > 100 kg, steady state, simulated
[7] = final model, population estimate (%RSE), outliers excluded
[8] = healthy subjects, ER formulation, population estimate

- AUC higher relative to subjects with a bodyweight of 60-100 kg [2, 5]: 5%
- Cmax higher compared with subjects with a bodyweight of 60-100 kg [2, 5]: 18%
- AUC lower relative to subjects with a bodyweight of 60-100 kg [2, 6]: 5%
- Cmax lower compared with subjects with a bodyweight of 60-100 kg [2, 6]: 18%
- AUC higher compared with RA subjects with normal renal function ([2]; RA subjects with moderate renal impairment (CrCl 30 to < 60 mL/min)): 26%
- time-dependent change in upadacitinib clearance with continued treatment ([3]; CWRES versus time): no time-dependent change
- dose proportionality of bioavailability ([3]; ER dose range of 7.5-30 mg): dose-proportional
- effect of pH-modifying medications on upadacitinib absorption from the ER formulation ([3]; ER formulation): no effect
- Bioavailability of the extended-release formulation relative to the immediate-release formulation [3, 7]: 76.2% and 76%
- ISV on CL/F in phase I [3, 7]: 21%
- ISV on CL/F in phase II/III [3, 7]: 37%
- ISV on Vc/F in phase I [3, 7]: 24%
- ISV on Vc/F in phase II/III [3, 7]: 53%
- apparent oral clearance [3, 8]: 53.7 L/h
- steady-state volume of distribution (sum of the central and peripheral volume of distribution) [3, 8]: 294 L
- correlation of baseline hsCRP with upadacitinib clearance ([3]; in vivo): not correlated
- effect of methotrexate on upadacitinib pharmacokinetics ([3]; in vivo): not affect
- effect of pH-modifying agents on upadacitinib pharmacokinetics ([3]; in vivo): not affect
- higher estimated upadacitinib AUC in RA subjects compared with healthy subjects ([3]; in vivo): 33%
- lower upadacitinib clearance in RA subjects compared with healthy subjects ([3]; in vivo): 25%
SMILES: CC[C@@H]1CN(C(=O)NCC(F)(F)F)C[C@@H]1c1cnc2cnc3[nH]ccc3n12 [upadacitinib, Upadacitinib]
- clinical signs and symptoms in subjects with moderate to severe RA compared with placebo or active comparators (moderate to severe RA): rapid and significant improvements; also recorded: significantly improved
- functional half-life ([1]; IR formulation): 3 to 4 h
- time at which peak plasma concentrations (Cmax) were reached ([1]; after ER dosing): 2 to 4 h
- time at which peak plasma concentrations (Cmax) were reached ([1]; after IR dosing): 1 to 2 h
- Cmax and Cmin of ER 15 and 30 mg once daily versus IR 6 mg and 12 mg twice daily [1]: comparable
- daily AUC of ER 15 and 30 mg once daily versus IR 6 mg and 12 mg twice daily [1]: equivalent
- terminal half-life ([1]; following administration of the IR or ER formulations): 6 to 16 h
- upadacitinib dose eliminated unchanged in urine (renal pathway) ([1]; phase I study): Approximately 20%
- linearity of pharmacokinetics ([1]; range of doses evaluated in phase I and II studies): linear pharmacokinetics
- selectivity for JAK1 over JAK2 (JAK1): approximately 60 fold
- selectivity for JAK1 over JAK3 (JAK1): more than 100 fold
- contribution of CYP2D6 to upadacitinib metabolism (CYP2D6): potential minor contribution
- effects of bodyweight and mild or moderate renal impairment on upadacitinib exposures ([3]; in vivo): statistically significant but non-clinically relevant effects; also recorded: Bodyweight and mild or moderate renal impairment had statistically significant but non-clinically relevant effects on upadacitinib exposures
- effect of CYP2D6 metabolic phenotype on apparent oral clearance [4]: no effect
- typical oral clearance in RA patients lower compared with healthy subjects [4]: 24%
- increase in upadacitinib exposures with ketoconazole (CYP3A): approximately 75%
